Assay: Toxicity liver stage against HepG2, at 10uM
Format: cell-based
Design: test concentration 10 uM, cell line HepG2-A16-CD81EGFP
Conditions: human, HepG2-A16-CD81EGFP cells; read-out: INHIBITION
Summary of the method: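 Uninfected HepG2-A16-CD81EGFP cells, 3 × 10^3 per well, 1536-well, plated on prespotted compound at 10 μM final, parasite-free screening media added to match infected plates; puromycin 10 μM positive, DMSO 0.5% negative; run in parallel with 48 h PbLuc assay at 37 °C, 5% CO2; viability by CellTiter-Glo luminescence, normalized to controls.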
Compound `C1CCC(OCCN2CCN(CCOC3CCCCC3)CC2)CC1` has a cytotoxicity at 10 µM of -0.434%. Compound `CCC(CC)C(=O)N1CCN(C)c2ncccc2C1` has a cytotoxicity at 10 µM of -3%. For `c1cc(NC2CC3(CCN(Cc4cscn4)C3)C2)ncn1` (stereo unspecified), the cytotoxicity at 10 µM was -2.28%. Compound `CNC(=O)C1CN(C(C)C)CCN1c1ncccn1` (stereo unspecified) has a cytotoxicity at 10 µM of 1.22%. `Cc1ncc(CN2CCc3c(nc4cc(C5CC5)nn4c3O)C2)n1C` gave a cytotoxicity at 10 µM of 6.62%. With `c1ncc(CN2CC(Cc3nccc4cc[nH]c34)C2)cn1` the cytotoxicity at 10 µM was -1.06%. Work on `Cc1cc(-c2cnc(N3CCSCC3)nc2-c2ccc(C)s2)on1` yielded a cytotoxicity at 10 µM of -2.5%. In the case of `N#Cc1ccccc1OCCN1CCCCC1C(=O)N1CCOCC1` (stereo unspecified), the cytotoxicity at 10 µM was -45.6%. For `CCCN1CCC(N(C)C(=O)c2cc(C)nc3cc(F)ccc23)CC1`, the cytotoxicity at 10 µM was 0.906%. Work on `Cc1ccc(CCCC(=O)N2CCC(=O)Nc3cccnc32)s1` yielded a cytotoxicity at 10 µM of -60.7%. In the case of `Cc1ncsc1CCN(C)Cc1ccc(Br)o1`, the cytotoxicity at 10 µM was -43%. Compound `CCN(C(c1cccnc1)c1cc(C)cc(C)c1)S(C)(=O)=O` (stereo unspecified) has a cytotoxicity at 10 µM of 2.88%. With `COc1ccc2cc(CN(C)C(C)c3nc(C4CC4)no3)ccc2c1` (stereo unspecified) the cytotoxicity at 10 µM was 3.18%. Work on `Cc1ccc(CNC(=O)c2c[nH]nc2NC(=O)C2CCC2)cc1` yielded a cytotoxicity at 10 µM of 2.05%. `CCOc1ccc(Cl)cc1NC(=O)N1CCC(n2cncn2)CC1` gave a cytotoxicity at 10 µM of 4.93%. `CC(C)c1nc(CNC2CCN(C(=O)OC(C)(C)C)CC2)cs1` gave a cytotoxicity at 10 µM of -1.72%. `CC(=O)N1CCC(NC(=O)NCc2ncc(-c3ccccc3)o2)CC1` gave a cytotoxicity at 10 µM of -44.7%. In the case of `Nc1cc2c(nn1)CCN(C(=O)c1csc(-c3ccccc3)n1)C2`, the cytotoxicity at 10 µM was -12.4%. `OCCNc1cc(-c2ccccc2)ncn1` gave a cytotoxicity at 10 µM of -7.94%. Compound `OCCNc1cc(-c2ccncc2)ncn1` has a cytotoxicity at 10 µM of -7.88%. Work on `CCc1cc(NC(CCO)c2ccc(OC)cc2)n2nccc2n1` (stereo unspecified) yielded a cytotoxicity at 10 µM of -30.4%. In the case of `CCOC(=O)N1CCN(c2nc(C)ncc2CC)CC1`, the cytotoxicity at 10 µM was -61.2%. With `O=C(O)c1cc(C2=CCCCC2)cc(S(=O)(=O)NCc2ccccn2)c1` the cytotoxicity at 10 µM was -46.6%. `CC(C)C(C)N(Cc1cnc2ccccc2n1)Cc1ccco1` (stereo unspecified) showed a cytotoxicity at 10 µM of 14.7%. Compound `CCc1cnc(C)nc1N1CCC(Cc2cccc(C(=O)O)c2)C1` (stereo unspecified) has a cytotoxicity at 10 µM of 2.42%. `CCCc1nc(C)cc(N2CCNC(C(=O)NC3CC3)C2)n1` (stereo unspecified) showed a cytotoxicity at 10 µM of -56.5%. In the case of `CCc1[nH]c2c(CNc3cncc(C(=O)N(C)C)n3)cc(F)cc2c1C`, the cytotoxicity at 10 µM was 3.86%. In the case of `COc1ccc(F)c(CN2CCCC3(CCN(S(C)(=O)=O)C3)C2)c1` (stereo unspecified), the cytotoxicity at 10 µM was -2.93%. With `N[C@H]1CN(Cc2cnc(N3CCCC3)nc2)C[C@@H]1C1CC1` the cytotoxicity at 10 µM was -45.5%. `Cc1ccc(C(=O)Nc2ccc(OC3CCN(C)CC3)cc2)c(C)c1` gave a cytotoxicity at 10 µM of 7.48%. For `COc1nccnc1N1CCN(Cc2ccc3c(c2)OCO3)C(=O)C1`, the cytotoxicity at 10 µM was -1.65%. For `CC(C)N(C)C(=O)CN1CCCC(c2ccc(C(=O)O)cc2)C1` (stereo unspecified), the cytotoxicity at 10 µM was -7.74%. In the case of `O=C(O)c1cc(-c2cccs2)nc2c(Cl)cnn12`, the cytotoxicity at 10 µM was -8.33%. For `Cc1nc(CN(C)C2CCCN(c3cccnn3)C2)nc2ccccc12` (stereo unspecified), the cytotoxicity at 10 µM was -0.164%. Work on `Cn1ncc2c(=O)[nH]c(CN(Cc3ccco3)C3CC3)nc21` yielded a cytotoxicity at 10 µM of -9.8%. For `Cc1ccc(NC2CCN(C(=O)c3ccc(F)c(C)c3)CC2)nn1`, the cytotoxicity at 10 µM was 2.37%. `Cc1nccn1C1CCCN(C(=O)c2ccc3c(c2)OCCCO3)C1` (stereo unspecified) gave a cytotoxicity at 10 µM of -12.9%. For `CCn1c(CN2CCN(CCOC)CC2)nc2c(F)cccc21`, the cytotoxicity at 10 µM was -9.86%. `CC(C(=O)NCc1ccc(-n2cncn2)nc1)S(C)(=O)=O` (stereo unspecified) gave a cytotoxicity at 10 µM of 7.41%. In the case of `Cc1ccc(CN(C)Cc2nc3c(cnn3C)c(=O)[nH]2)c(C)c1`, the cytotoxicity at 10 µM was 0.403%. Work on `N#CCCN(C(=O)CN1CCCC1c1ccsc1)c1ccccc1F` (stereo unspecified) yielded a cytotoxicity at 10 µM of -5.8%. `CSc1ncccc1C(=O)NCc1ccc(CS(=O)(=O)NC(C)C)cc1` gave a cytotoxicity at 10 µM of 4.4%. In the case of `Cc1cc(C)n(C2CCCN(C(=O)CCCNc3ncccn3)C2)n1` (stereo unspecified), the cytotoxicity at 10 µM was 5.15%. `Cc1ccc(NC2CCN(C(=O)Cc3cccc(F)c3)CC2)nn1` gave a cytotoxicity at 10 µM of -5.23%. In the case of `Cc1ncc(CN2Cc3ccccc3OC3(CCC(CO)CC3)C2)cn1` (stereo unspecified), the cytotoxicity at 10 µM was 0.179%. With `O=C(NCC1CC1)[C@@H]1CCO[C@@H]2CCN(CCc3ccccc3)C[C@H]21` the cytotoxicity at 10 µM was 1.14%.

From ChEMBL document CHEMBL4513216, “Probing the Open Global Health Chemical Diversity Library for Multistage-Active Starting Points for Next-Generation Antimalarials” (ACS Infect Dis, 2020)
